The chains are these.
B1: tRNA (parent)
chain: GUUCCGUUGGCGUAAUGGUAACGCGUCUCCCUCCUAAGGAGAAGACUGCGGGUUCGAGUCCCGUACGGAACG

Fewer inactive variants are shown than the library holds.

The variants in the series derive from B1. The series can be described thus: yeast fitness relative to wild type (ratio to wild type); higher = fitter; tRNA-Arg(CCU), competitive growth, 37 C, YPD. In a few lines: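 Gene amplicons from the start population and from each of six end populations were read by 100-nucleotide paired-end sequencing. Those end populations came from pooled Saccharomyces cerevisiae strains carrying tRNA-Arg(CCU) gene variants at the native locus, competed in YPD at 37°C for 24 hours. Fitness relative to wild type was worked out from changes in genotype frequencies. Genotypes needed ≥ 100 starting reads, and estimates < 0.5 were set to 0.5.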
On to U2A C61U A70G, for which the yeast fitness was 0.571.

Regarding C4A U26A U32G A65G, the yeast fitness was found to be 0.793.

Take C11A U16C A21G: the yeast fitness was no more than 0.5.

On to C22U C27G, for which the yeast fitness stood at 0.721.

Consider C4U C11G G18A U26C G52C, for which the yeast fitness was no more than 0.5.

Consider A37U U47C, for which the yeast fitness turned out to be 0.667.

As to C31U G63C, the yeast fitness amounted to 0.766.

On to A43G U47A C55A, for which the yeast fitness was no more than 0.5.

On to U35A A40U C46G U53A, for which the yeast fitness was no more than 0.5.

Turning to G9A G56A C62U G67A, the yeast fitness stood at 0.525.

For the variant G25C U26G C46G G51A A70U, the yeast fitness was no more than 0.5.

As to G9A C31U A40C C66A, the yeast fitness is no more than 0.5.

For C24U G38A G51A G52C, the yeast fitness amounted to 0.634.

Consider U13A A36G A43U G51A, for which the yeast fitness was no more than 0.5.

On to C27G C30G G56U, for which the yeast fitness is 0.543.

With U26C A42C, the yeast fitness was found to be 0.828.

On to U32G A40U, for which the yeast fitness stood at 0.624.

With C29U C49U, the yeast fitness is 0.836.

For C31A A37U C49A, the yeast fitness came out at 0.745.

For U8C U19A A40U, the yeast fitness is 0.581.

For A14G A42U A45C U59A, the yeast fitness is no more than 0.5.

U2C U28C C34U: the yeast fitness was no more than 0.5.

For U8C G10A U35A, the yeast fitness was no more than 0.5.

As to U7A C22G C30U U32C A37G A70G, the yeast fitness was no more than 0.5.

On to U16A G50C C66G, for which the yeast fitness was no more than 0.5.

In the case of G6A G48C G63C, the yeast fitness turned out to be 0.667.

As to C31U C55A, the yeast fitness worked out at 0.749.

For C30G A57G G63A, the yeast fitness is no more than 0.5.

As to G6A G12A C27U C30G C55U A57C, the yeast fitness was no more than 0.5.

In the case of G6C G18C A21G A40U C49U, the yeast fitness is no more than 0.5.

In the case of C29G C30G C49A G56C C61U, the yeast fitness is 0.982.

As for C5U A37C G50C, the yeast fitness is no more than 0.5.

In the case of C30G C31G G38C C46G A69C, the yeast fitness is 0.572.

With U35A A45C G68U, the yeast fitness is no more than 0.5.

Turning to G48A G50A, the yeast fitness was found to be 0.973.

As for U2A C34G A36G A43U, the yeast fitness is no more than 0.5.

Turning to C5G A45U A57U, the yeast fitness turned out to be 0.565.

For A65U C66A, the yeast fitness turned out to be 0.751.

Turning to G25C G41C A42U C49A, the yeast fitness is no more than 0.5.

Regarding A20G C22A A37C A65G, the yeast fitness was no more than 0.5.

With G10C G52C, the yeast fitness was no more than 0.5.

With C22U G44C, the yeast fitness is 0.812.

In the case of C46U U54C G68A, the yeast fitness is no more than 0.5.

As to C49U U53A, the yeast fitness is 0.791.

C5U G10A C27G G48C C61G: the yeast fitness was no more than 0.5.

Turning to U3C C27U G48A C55A G63A, the yeast fitness is no more than 0.5.

With C33G G39C C55A, the yeast fitness is no more than 0.5.

In the case of A14U C46U, the yeast fitness was found to be 0.664.

Turning to C11U A14C, the yeast fitness is 0.745.

In the case of C4U A20G C30A, the yeast fitness was found to be 0.81.

As for C11G G23C, the yeast fitness amounted to 1.07.

A15C G38A A45G G52A C61G: the yeast fitness worked out at 0.539.

Consider A37U A42C G48C A70U, for which the yeast fitness was no more than 0.5.

For G12A C61U, the yeast fitness stood at 0.924.

Consider A21C C29U A43G C66U, for which the yeast fitness is no more than 0.5.

As for A21G C34G C55G, the yeast fitness was no more than 0.5.

With C22U C27U U32A C66U G67C, the yeast fitness is no more than 0.5.

U16C C60A C62U: the yeast fitness was found to be 0.55.

As to U3A U32G G63C C66U, the yeast fitness was no more than 0.5.

U16G G63A: the yeast fitness worked out at 0.937.

Consider U7G C11G C34U G41A A65C C66U, for which the yeast fitness was no more than 0.5.

A15U U53G: the yeast fitness stood at 0.539.

For the variant C46G G48C A65U G68A, the yeast fitness was no more than 0.5.

For G12A A20G A21U A40G, the yeast fitness is no more than 0.5.

For C22G C27G C31G A69U, the yeast fitness came out at 0.554.

G38C G41C C61U: the yeast fitness is no more than 0.5.

In the case of U3G C11U U19C A20U A42C A65C, the yeast fitness is no more than 0.5.

Consider C4G C30A C49G A65C, for which the yeast fitness was no more than 0.5.

With C5G G63A, the yeast fitness turned out to be 0.843.

On to A15G C34G, for which the yeast fitness is 0.636.

Turning to A21U A65C, the yeast fitness was found to be 0.793.

As to U35G G38C G63A, the yeast fitness was no more than 0.5.

Turning to C5G C11A U19C A20C C33A C61G C66U A69U, the yeast fitness was no more than 0.5.

With C27A C46A C66U, the yeast fitness amounted to 0.704.

For the variant U7C A37G A42C C49G C61U G63A, the yeast fitness was no more than 0.5.

As for C5G G12C G18A C24U C29U A36G A69C, the yeast fitness was no more than 0.5.

Take U26C G67U: the yeast fitness was 0.696.

As for U26G C31U G68C, the yeast fitness was determined as 0.636.

Consider C24A U26A C31A C62A, for which the yeast fitness is no more than 0.5.

U26C C29A G67C: the yeast fitness is no more than 0.5.

Consider A14G G18A U26A G50A, for which the yeast fitness is no more than 0.5.

With A20U G38C G68U, the yeast fitness was no more than 0.5.

As for A21G G44C G63C, the yeast fitness was no more than 0.5.

As to U26G A42U, the yeast fitness came out at 0.795.

With U28C C61U A69U, the yeast fitness turned out to be 0.727.

Consider U2G U16G C27A A36C A70C, for which the yeast fitness is no more than 0.5.

In the case of C5U A21G C27U G41A G63U, the yeast fitness is no more than 0.5.

Turning to C22U A45C G50A G67C A69C, the yeast fitness was no more than 0.5.

G6A G9C C11G C22A C30U C31G G67U: the yeast fitness was no more than 0.5.

In the case of U2A U3G C11A G12A U16C C22G C62U, the yeast fitness was no more than 0.5.

As to G17C C30G C33G, the yeast fitness was no more than 0.5.

G6C G10A C27A C61U A65U: the yeast fitness was no more than 0.5.

For the variant C4U U59G, the yeast fitness worked out at 0.909.

With U7C C29G C49U, the yeast fitness turned out to be 0.712.

Turning to G51A C61A G68C, the yeast fitness is no more than 0.5.

Regarding A20C A57U A65U, the yeast fitness turned out to be 0.571.

On to U16C G25C C34U, for which the yeast fitness is 0.544.

As for C11A U16C U32G G48A C49G C55A, the yeast fitness was no more than 0.5.

In the case of G6A U16A C61G G67U, the yeast fitness was no more than 0.5.

In the case of G9A A15G A43G C49G U53G, the yeast fitness was found to be 0.553.

Regarding U32C A43G A65C, the yeast fitness amounted to 0.913.

C5U C22U C33U G68C A69U: the yeast fitness was no more than 0.5.

On to G41C G56A, for which the yeast fitness was 0.825.

On to U7C U47C U54C C55G, for which the yeast fitness was no more than 0.5.

In the case of U13C A37C U53C, the yeast fitness turned out to be 0.599.

Turning to C24G C27U C33U G50A, the yeast fitness is no more than 0.5.

As to U3C C5G A21U A42C, the yeast fitness is no more than 0.5.

For the variant A42C G58A C62A, the yeast fitness is no more than 0.5.

On to U2G G48A G58C A65U G67C, for which the yeast fitness is no more than 0.5.

With A14G C55G, the yeast fitness was determined as 0.583.

With U8A A20C C31U, the yeast fitness was no more than 0.5.

For G17A A20G U28A U35A A70C, the yeast fitness was no more than 0.5.

Take C11A A15U U16C A21U A36C A37U: the yeast fitness is no more than 0.5.

Consider G10A A14C C34U A42G, for which the yeast fitness was 0.65.

Turning to C31A A37C G58C, the yeast fitness is 0.521.

On to A40U C49U C62U A69G, for which the yeast fitness was determined as 0.904.

With U16A A70U, the yeast fitness came to 1.03.

As to C11U C22G U59C, the yeast fitness is 0.575.

Consider G17C G23A G25C C29G A36U G39A C46U C55U, for which the yeast fitness is no more than 0.5.

Take C4G C30U A42U G50C G63C: the yeast fitness is no more than 0.5.

For U8C G18C G50A C60U, the yeast fitness was 0.546.

Turning to A45U U53C, the yeast fitness worked out at 0.793.

Consider G9A C31U U53A, for which the yeast fitness stood at 0.638.

As to A21U C55A A65C, the yeast fitness is no more than 0.5.

Consider A15U U64A, for which the yeast fitness came to 0.709.

Turning to U16G C61U C66G, the yeast fitness stood at 0.569.

With A20G A45C A69U, the yeast fitness amounted to 0.729.

On to C55U G68C, for which the yeast fitness came to 0.702.

As for G17C U28A C34G G38A U59A, the yeast fitness was no more than 0.5.

On to G12U C30G, for which the yeast fitness was no more than 0.5.

Regarding G6C C34A, the yeast fitness was 0.611.

Take C30G A57U C60G: the yeast fitness is no more than 0.5.

With C24U C34G A40U G67A, the yeast fitness was no more than 0.5.

For the variant G12A U47G U53A C60A, the yeast fitness is no more than 0.5.

Consider C22U U35A, for which the yeast fitness was 0.553.

For the variant U7G C30A A65C, the yeast fitness was found to be 1.06.

Regarding U13C U16G, the yeast fitness was found to be 0.865.

For the variant A21C C27G U28A C29U C34U C62U G63C, the yeast fitness is no more than 0.5.

With A37G G41A G50A, the yeast fitness was no more than 0.5.

For the variant U28G U32A A43C, the yeast fitness was no more than 0.5.

Regarding U3A A65C A70C, the yeast fitness stood at 0.679.

In the case of G10C A15U C33A A36U C62U, the yeast fitness is no more than 0.5.

With G10A G17C C30G C33G, the yeast fitness amounted to 0.578.

Turning to U8A G38A, the yeast fitness came out at 0.652.

G12A U13A G67U: the yeast fitness turned out to be 0.537.

On to U19G A20U C27G, for which the yeast fitness is no more than 0.5.

Regarding C30G G39C U59C G63C, the yeast fitness is 0.558.

Regarding A14U C61G, the yeast fitness was no more than 0.5.

Turning to C27A A43U U64C, the yeast fitness came to 0.628.

With G25A C34G G50C C62A, the yeast fitness was no more than 0.5.

On to C4U G12C U28G C62G, for which the yeast fitness is no more than 0.5.

Regarding C11A G51A, the yeast fitness amounted to 0.618.

Turning to C55A A70G, the yeast fitness worked out at 0.557.

For C29G G41C A65U, the yeast fitness is no more than 0.5.

With G18A U28C, the yeast fitness is 0.739.

In the case of U7G G10C C33U U53G C60A G68U A69C, the yeast fitness was determined as 0.776.

Turning to C5G A65G A69U, the yeast fitness was determined as 0.71.

Take U32A A42U: the yeast fitness is 0.861.

Take C4G C62U A69U: the yeast fitness was 0.672.

Take C11A C27G C34A A42C U54C C60A C62G A70U: the yeast fitness was found to be 0.624.

Regarding C4U G10A C11G A20G C27G A65U, the yeast fitness is no more than 0.5.

Regarding U2G G12U A43U, the yeast fitness came to 0.631.

Take C5G G12A U28A A65G: the yeast fitness is 0.703.

As for G38C G44A A65G, the yeast fitness is no more than 0.5.

Take C22G C27G C31G G56A C61G A69U: the yeast fitness was no more than 0.5.

As to C4G G17A A36U, the yeast fitness came out at 0.691.

Consider U7G U13C G52A A57C A65C, for which the yeast fitness was no more than 0.5.

These data come from the RNAGym collection of RNA variant scans (doi:10.1126/science.aae0568).
